Experimental findings from ChEMBL document CHEMBL1914406, “Inhibitory effect of novel 5-O-acyl juglones on mammalian DNA polymerase activity, cancer cell growth and inflammatory response” (Bioorg Med Chem, 2011) are described below.

For one series, the system named is HCT-116. Kind of series: Cytotoxicity against human HCT116 cells by WST-1 assay. In kind it is functional, cell-based. A digest of the protocol: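 HCT116 colon carcinoma cells (ATCC) grown in McCoy's 5A with 10% FBS, penicillin and streptomycin, 37 °C, 5% CO2. Plated at 1 × 10⁴ cells/well together with compound, which was diluted from a 10 mM DMSO stock into medium (final 0.5% DMSO). Incubated 24 h. Viability read by WST-1, expressed relative to untreated cells.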

The test system of series [1] is RAW264.7. Briefly: Antiinflammatory activity in mouse RAW264.7 cells assessed as inhibition of LPS-induced TNFalpha secretion at 5 uM treated 30 mins before LPS challenge measured after 24 hrs by ELISA. The series is classed as functional, cell-based. In outline: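 RAW264.7 cells in MEM with 4.5 g/L glucose, 10% FCS, 5 mM L-glutamine, at 37 °C in 5% CO2. Seeded at 5 × 10⁴ cells/well and grown 24 h. Compound (final 1 and 5 µM) given 30 min before 100 ng/mL LPS. After 24 h, TNF-α in the medium measured by ELISA, relative to the no-compound value (100%). Mean ± SE, n = 4.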
A general note: An ELISA detects its analyte on a solid surface through an enzyme-linked reagent.

Series [2] has as its system RAW264.7. Briefly: Cytotoxicity against mouse RAW264.7 cells at 5 uM. In kind it is cell-based. As to conditions: raw264.7, 5 µM.
The nature of series [3]: Cytotoxicity against mouse RAW264.7 cells. The series is classed as cell-based. As to conditions: read-out: LD50 (the source's name).
Another series relates to Mus musculus. Briefly: Antiinflammatory activity in mouse assessed as inhibition of TPA-induced mouse ear edema at 500 ug/ear administered 30 mins before TPA challenge measured after 7 hrs relative to untreated control. In kind it is functional, organism-based. A digest of the protocol: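 Compound (500 µg) applied to one mouse ear; 30 min later TPA (0.5 µg) applied to both ears. Edema scored after 7 h and expressed as percentage of edema. Mean ± SE, n = 6.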

Series [4] concerns the target T1, DNA polymerase lambda (Homo sapiens) (UniProt Q9UGP5).
T1 sequence (whole entry): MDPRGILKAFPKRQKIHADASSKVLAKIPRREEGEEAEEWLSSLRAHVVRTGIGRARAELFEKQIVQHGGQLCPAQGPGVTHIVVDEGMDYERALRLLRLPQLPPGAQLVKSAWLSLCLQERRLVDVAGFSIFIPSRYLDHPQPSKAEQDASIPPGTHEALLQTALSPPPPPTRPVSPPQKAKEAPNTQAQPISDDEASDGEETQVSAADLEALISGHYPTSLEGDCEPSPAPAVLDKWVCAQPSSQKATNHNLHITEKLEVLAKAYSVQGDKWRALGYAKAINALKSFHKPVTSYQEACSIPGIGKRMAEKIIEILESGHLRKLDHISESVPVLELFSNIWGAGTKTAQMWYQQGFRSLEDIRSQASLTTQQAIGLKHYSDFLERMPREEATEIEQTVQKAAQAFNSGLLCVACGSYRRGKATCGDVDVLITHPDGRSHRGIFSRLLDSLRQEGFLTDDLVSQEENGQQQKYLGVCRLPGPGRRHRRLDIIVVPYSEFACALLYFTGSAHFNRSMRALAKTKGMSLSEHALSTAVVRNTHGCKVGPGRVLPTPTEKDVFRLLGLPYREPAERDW
Kind of series: Inhibition of recombinant His-tagged human DNA polymerase lambda using poly(dA)/oligo(dT)18 (A/T = 2/1) and dTTP as the DNA template-primer and nucleotide substrate at 10 uM after 60 mins. In outline:
(§1)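 Compound in DMSO, sonicated 30 s. Premixed 0 °C, 10 min with enzyme (0.05 units) in 50 mM Tris-HCl pH 7.5, 1 mM DTT, 50% glycerol, 0.1 mM EDTA, then added to standard reaction mixture. Template-primers: poly(dA)/oligo(dT)18 (2/1) for pols, oligo(dT)18 for TdT, poly(rA)/oligo(dT)18 for HIV-1 RT, with [3H]dTTP. 60 min at 37 °C (Taq 74 °C). Activity relative to no-inhibitor control; mean ± SE of three experiments.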

For series [5], the species on record is Bos taurus. Briefly: Inhibition of calf DNA polymerase alpha using poly(dA)/oligo(dT)18 (A/T = 2/1) and dTTP as the DNA template-primer and nucleotide substrate at 10 uM after 60 mins. In outline:
as §1

For series [6], the species on record is Homo sapiens. Briefly: Inhibition of histidine-tagged human DNA polymerase gamma using poly(dA)/oligo(dT)18 (A/T = 2/1) and dTTP as the DNA template-primer and nucleotide substrate at 10 uM after 60 mins. In outline:
as §1

Series [7] has as its target T2, DNA polymerase kappa (Homo sapiens) (UniProt Q9UBT6).
T2 sequence (whole entry): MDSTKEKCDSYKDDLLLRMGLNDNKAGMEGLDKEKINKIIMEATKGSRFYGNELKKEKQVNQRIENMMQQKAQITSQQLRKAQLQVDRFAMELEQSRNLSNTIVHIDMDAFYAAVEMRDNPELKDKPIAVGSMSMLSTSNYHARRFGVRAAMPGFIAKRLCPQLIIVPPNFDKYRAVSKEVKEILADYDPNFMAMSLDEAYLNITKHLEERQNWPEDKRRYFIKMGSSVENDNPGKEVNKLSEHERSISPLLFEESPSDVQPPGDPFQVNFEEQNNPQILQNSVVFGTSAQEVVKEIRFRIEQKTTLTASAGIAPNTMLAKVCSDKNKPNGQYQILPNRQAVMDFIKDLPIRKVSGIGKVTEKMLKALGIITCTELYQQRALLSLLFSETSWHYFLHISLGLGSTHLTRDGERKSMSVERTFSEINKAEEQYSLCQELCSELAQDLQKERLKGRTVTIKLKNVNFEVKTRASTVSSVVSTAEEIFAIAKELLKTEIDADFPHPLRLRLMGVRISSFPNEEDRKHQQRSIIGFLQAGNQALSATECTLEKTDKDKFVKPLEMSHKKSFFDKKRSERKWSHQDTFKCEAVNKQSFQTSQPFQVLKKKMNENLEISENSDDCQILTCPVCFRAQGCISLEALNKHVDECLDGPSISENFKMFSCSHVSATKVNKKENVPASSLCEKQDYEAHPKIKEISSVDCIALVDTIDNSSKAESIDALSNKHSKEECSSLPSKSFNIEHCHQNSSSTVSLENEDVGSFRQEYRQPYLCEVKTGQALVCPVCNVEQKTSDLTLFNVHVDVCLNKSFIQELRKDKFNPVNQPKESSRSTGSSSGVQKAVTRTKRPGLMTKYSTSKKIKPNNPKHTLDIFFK
Briefly: Inhibition of C-terminal His6-tagged human DNA polymerase kappa (amino acids 1 to 560) using poly(dA)/oligo(dT)18 (A/T = 2/1) and dTTP as the DNA template-primer and nucleotide substrate at 10 uM after 60 mins.

Series [8] is filed under the species Bos taurus. Briefly: Inhibition of calf DNA polymerase alpha using bovine deoxyribonuclease 1-treated DNA and dNTP as the DNA template-primer and nucleotide substrate at 10 uM after 60 mins.
The species named for series [9] is Homo sapiens. Briefly: Inhibition of histidine-tagged human DNA polymerase gamma using bovine deoxyribonuclease 1-treated DNA and dNTP as the DNA template-primer and nucleotide substrate at 10 uM after 60 mins.
The target in series [10] is T2, DNA polymerase kappa (Homo sapiens). Briefly: Inhibition of C-terminal His6-tagged human DNA polymerase kappa (amino acids 1 to 560) using bovine deoxyribonuclease 1-treated DNA and dNTP as the DNA template-primer and nucleotide substrate at 10 uM after 60 mins.
Series [11] has as its target T1, DNA polymerase lambda (Homo sapiens). Kind of series: Inhibition of recombinant His-tagged human DNA polymerase lambda using bovine deoxyribonuclease 1-treated DNA and dNTP as the DNA template-primer and nucleotide substrate at 10 uM after 60 mins.

Activity calls are given as the source filed them. No cut-off for these calls is given here.

Take `CCCCCCCC/C=C\CCCCCCCC(=O)O` [OLEIC ACID]: the result with HCT-116, in the series on RAW264.7 [1] and with Mus musculus was inactive. In addition, the Activity entry with RAW264.7 [2] is listed as “Non-toxic”. Moreover, the CC50 in series [3] was greater than 10 µM. Moreover, the inhibition result (in series [4]; in the series listed under Bos taurus [5]; in the series filed under Homo sapiens [6]; in [7]; in the series listed under Bos taurus [8]; in the series listed under Homo sapiens [9]) was “inactive” each time. For the same compound, the inhibition entry in series [10] and in series [11] was “inactive” throughout.

As to `CC/C=C\C/C=C\C/C=C\CCCCCCCC(=O)O` [LINOLENIC ACID], the outcome in the series on HCT-116, in the series on RAW264.7 [1] and in the series with Mus musculus was inactive. Besides, the Activity result in the series with RAW264.7 [2] is on record as “Non-toxic”. Moreover, the CC50 in [3] was greater than 10 µM. The inhibition result (in [4]; in the series filed under Bos taurus [5]; in the series filed under Homo sapiens [6]; in series [7]; in the series listed under Bos taurus [8]; in the series listed under Homo sapiens [9]) was “inactive” throughout. Also, the inhibition result in series [10] and in series [11] was “inactive” each time.

`CC(=O)O` [ACETIC ACID]: the outcome in the series on HCT-116, with RAW264.7 [1] and in the series with Mus musculus was inactive. Besides, the Activity result in the series on RAW264.7 [2] is reported as “Non-toxic”. Besides, the CC50 in series [3] was greater than 10 µM. For the same compound, the inhibition result (in [4]; in the series listed under Bos taurus [5]; in the series listed under Homo sapiens [6]; in [7]; in the series filed under Bos taurus [8]; in the series filed under Homo sapiens [9]) was “inactive” each time. In addition, the inhibition result in series [10] and in series [11] was “inactive” each time.

Consider `CCC(=O)O` [PROPIONIC ACID], for which the outcome in the series on HCT-116, in the series on RAW264.7 [1] and in the series on Mus musculus was inactive. For the same compound, the Activity entry in the series on RAW264.7 [2] is on record as “Non-toxic”. The CC50 in series [3] is greater than 10 µM. Also, the inhibition entry (in [4]; in the series listed under Bos taurus [5]; in the series filed under Homo sapiens [6]; in series [7]; in the series filed under Bos taurus [8]; in the series filed under Homo sapiens [9]) was “inactive” in each case. Also, the inhibition result in [10] and in series [11] was “inactive” each time.

`CCCCCC(=O)O` [HEXANOATE]: the result in the series with HCT-116, in the series on RAW264.7 [1] and in the series on Mus musculus was inactive. Besides, the Activity result with RAW264.7 [2] is “Non-toxic”. In addition, the CC50 in [3] was greater than 10 µM. The inhibition result (in [4]; in the series filed under Bos taurus [5]; in the series listed under Homo sapiens [6]; in series [7]; in the series filed under Bos taurus [8]; in the series filed under Homo sapiens [9]) was “inactive” throughout. For the same compound, the inhibition entry in [10] and in series [11] was “inactive” in each case.

As to `CC/C=C\C/C=C\C/C=C\C/C=C\C/C=C\CCCC(=O)O` [ICOSAPENT], the result in the series with HCT-116, in the series with RAW264.7 [1] and in the series with Mus musculus was inactive. In the series with RAW264.7 [2], the Activity entry is listed as “Non-toxic”. Besides, the CC50 in series [3] is greater than 10 µM. In addition, the inhibition result (in [4]; in the series filed under Bos taurus [5]; in the series listed under Homo sapiens [6]; in series [7]; in the series listed under Bos taurus [8]; in the series filed under Homo sapiens [9]) was “inactive” each time. Also, the inhibition result in [10] and in series [11] was “inactive” in each case.

`CC/C=C\C/C=C\C/C=C\C/C=C\C/C=C\C/C=C\CCC(=O)O` [DOCONEXENT]: the outcome with HCT-116, in the series with RAW264.7 [1] and in the series with Mus musculus was inactive. The Activity result in the series with RAW264.7 [2] was “Non-toxic”. In addition, in [3], the CC50 is greater than 10 µM. The inhibition result (in series [4]; in the series filed under Bos taurus [5]; in the series listed under Homo sapiens [6]; in series [7]; in the series listed under Bos taurus [8]; in the series filed under Homo sapiens [9]) was “inactive” throughout. In addition, the inhibition result in series [10] and in [11] was “inactive” throughout.

On to `CCCCCCCCCCCC(=O)O` [DODECANOATE], for which the outcome with HCT-116, with RAW264.7 [1] and with Mus musculus was inactive. Also, in the series on RAW264.7 [2], the Activity entry is on record as “Non-toxic”. Moreover, the CC50 in series [3] is greater than 10 µM. For the same compound, the inhibition entry (in [4]; in the series filed under Bos taurus [5]; in the series filed under Homo sapiens [6]; in [7]; in the series filed under Bos taurus [8]; in the series filed under Homo sapiens [9]) was “inactive” in each case. The inhibition result in [10] and in series [11] was “inactive” in each case.

With `CC1=CC(=O)c2ccccc2C1=O`, the inhibition entry in the series filed under Homo sapiens [6] and in the series listed under Homo sapiens [9] was “Active” throughout.
